Measured values pooled from the literature.
Each line is one published result; the experiments were not run side by side.
Target: Protein kinase C delta type (PRKCD, Homo sapiens, UniProt Q05655)

Cn1cncc1C1=CN(c2ncnc3[nH]cnc23)CCS1 — inhibition (enzyme activity, inhibitor, radiometric; 50 nM): 12.6%
Cc1cc(NC(=O)c2cccc3cc(-c4cccc5[nH]nc(N)c45)ccc23)ccc1F — activity vs control (enzyme activity, inhibitor; 0.1 µM): 108%
Cc1cnc(NC2CCOCC2)nc1-n1cnc(C(=O)NC(CN)c2cc(F)cc(Cl)c2)c1 (stereo not shown) — remaining activity (enzyme activity, inhibitor, radiometric; 1 µM): 59%
CCN(CC)c1ccc(C2=NNC(=O)CC2C)cc1[N+](=O)[O-] (stereo not shown) — remaining activity (enzyme activity, inhibitor; 10 µM): 85%
C[C@@H](N)[C@H]1CC[C@H](C(=O)Nc2ccncc2)CC1 — inhibition (enzyme activity, inhibitor, TR-FRET; 10 µM): 82.5%
CCCOc1ccc(OC)c(F)c1C(=O)c1ccc(C(=O)N[C@@H]2CNC[C@H]2NC(=O)c2ccc3[nH]ncc3c2)cc1 — remaining activity (enzyme activity, inhibitor; 0.75 µM): 68%
O=C(Nc1cnn(-c2csc(C(=O)NC3COC3)c2)c1)Nc1ccccc1Cl — remaining activity (enzyme activity, inhibitor; 5 µM): 112%
CC(C)(C)c1nc(-c2cccc(NS(=O)(=O)c3c(F)cccc3F)c2F)c(-c2ccnc(N)n2)s1 — remaining activity (enzyme activity, inhibitor, radiometric; 1 µM): 119%
Cc1ccc(Nc2nccc(N(C)c3ccc4c(C)n(C)nc4c3)n2)cc1S(N)(=O)=O — remaining activity (enzyme activity; 0.5 µM): 106%
CCC(=O)N[C@H]1CC[C@@H](C(=O)N(C)c2ccc(-c3nc4ccccc4o3)cc2)C1 — remaining binding (cell-free assay, competition with immobilised ligand; 1 µM): 100%
Cn1cnc(Br)c1C1=CN(c2ncnc3[nH]cnc23)CCS1 — inhibition (enzyme activity, inhibitor, radiometric; 2 µM): 93.4%
N#Cc1ccc(Nc2ccc3[nH]c(=O)[nH]c3c2)c(Cl)c1 — remaining binding (cell-free assay, competition with immobilised ligand; 1 µM): 100%
N#CCCc1ccc2c(c1)-c1[nH]c3ccc([N+](=O)[O-])cc3c1CC(=O)N2 — remaining signal (cell-free assay; 0.5 µM): 74.9%
FC(F)(F)c1ccc2c(c1)nc(-c1cccnc1)n2C1CC1 — remaining binding (cell-free assay, competition with immobilised ligand; 1 µM): 100%
CC/C(=N\NC(=O)NCc1cccc(O)c1)c1ccc(O)c(C)c1O — inhibition (enzyme activity, inhibitor; 0.1 µM): 24.6%
CC(=O)C1=C(C)N(c2cccc(C(F)(F)F)c2)C(=O)N[C@@H]1c1ccc(C#N)nc1 — remaining binding (cell-free assay, competition with immobilised ligand; 1 µM): 100%
O=C1Nc2ccc(Cl)cc2C1=Cc1cc(Cl)c(O)c(Cl)c1 — remaining signal (cell-free assay; 0.5 µM): 86.7%
Nc1c(C(=O)NCc2ccc(C(=O)NCCCC3CCCCC3)cc2)cnn1-c1ccccc1 — remaining binding (cell-free assay, competition with immobilised ligand; 0.1 µM): 88%
COc1cc2ncnc(Nc3ccc(Oc4ccccc4)c(C)c3C)c2cc1OC — inhibition (enzyme activity, inhibitor; 1 µM): 23%
COCCOc1nc(-c2ccc(Cl)nc2)nc2c1CN(C(=O)c1ncn3ccccc13)CC2 — remaining binding (cell-free assay, competition with immobilised ligand; 0.1 µM): 100%
CNC(=O)c1cc(Oc2ccc(NC(=O)Nc3ccc(Cl)c(C(F)(F)F)c3)cc2)ccn1 — inhibition (enzyme activity, inhibitor; 10 µM): -6%
CC1=C(C#N)C(c2ccc3c(c2)c(NC(=O)c2ccccc2C)nn3C)C(C#N)=C(C)N1 — remaining binding (cell-free assay, competition with immobilised ligand; 1 µM): 100%
COc1cc(Cl)c(C(=O)N[C@@H](CN[C@H]2CC[C@@H](N)CC2)Cc2ccc(C#N)cc2)cc1-c1ccc(CN[C@H](C)c2ccc(C)cc2)o1 — remaining activity (enzyme activity, inhibitor; 1 µM): 100%
CC(C)(O)[C@H]1CC[C@H](Nc2ccc3ncc(-c4cccc(C(F)(F)F)c4)n3n2)CC1 — remaining activity (enzyme activity, inhibitor; 1 µM): 84.2%
C[C@@]1(Cc2ccc(C#N)cc2)C(=O)N(c2cc(Cl)cc(Cl)c2)c2ncc(C(=O)NC3(c4nc(C5CCC5)no4)CC3)n21 — remaining binding (cell-free assay, competition with immobilised ligand; 1 µM): 100%
